Results reported in publication PMC3101112 (Cancer Management and Research, 2011).

Tests used:
[1] = biological target: EPHA3 (Homo sapiens, UniProt P29320); test: Biochemical inhibition profile, EPHA3; conditions: read-out: Biochemical Inhibition Profile IC50, EPHA3
[2] = system: pFLT3, pcKIT, pS6 in AML blasts; test: Flow cytometry of phosphoproteins in AML blasts of patients; assay type: in vivo, human; conditions: after multiple dosing 50 mg/day; at least three patients (B, C, and E)
How it was run: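 Patient blood or marrow samples reached a central lab within 48 h. […] Peripheral CD34+CD11− cells were gated on a 3-laser FACSCanto II. Sampling was predose, day 1, 8, 15 and end of study. Read-out was MEFL.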

[3] = Adverse events; assay type: in vivo, human
How it was run: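 Five relapsed AML patients took test compound 50 mg/day as a once-daily oral capsule after an ~8 h fast, with breakfast at least 60 min later. A single-dose visit came first, then multidose treatment for four weeks (two weeks after amendment). Adverse events were graded by CTCAE v3.0. Dose-limiting toxicity definitions covered Grade ≥3 nonhematological events and Grade 3/4 QTc or blood-pressure changes.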

[4] = biological target: p70S6K (Homo sapiens, UniProt P23443); test: Biochemical inhibition profile, p70S6K; conditions: at 20 μM
Chain of p70S6K (P23443 whole entry): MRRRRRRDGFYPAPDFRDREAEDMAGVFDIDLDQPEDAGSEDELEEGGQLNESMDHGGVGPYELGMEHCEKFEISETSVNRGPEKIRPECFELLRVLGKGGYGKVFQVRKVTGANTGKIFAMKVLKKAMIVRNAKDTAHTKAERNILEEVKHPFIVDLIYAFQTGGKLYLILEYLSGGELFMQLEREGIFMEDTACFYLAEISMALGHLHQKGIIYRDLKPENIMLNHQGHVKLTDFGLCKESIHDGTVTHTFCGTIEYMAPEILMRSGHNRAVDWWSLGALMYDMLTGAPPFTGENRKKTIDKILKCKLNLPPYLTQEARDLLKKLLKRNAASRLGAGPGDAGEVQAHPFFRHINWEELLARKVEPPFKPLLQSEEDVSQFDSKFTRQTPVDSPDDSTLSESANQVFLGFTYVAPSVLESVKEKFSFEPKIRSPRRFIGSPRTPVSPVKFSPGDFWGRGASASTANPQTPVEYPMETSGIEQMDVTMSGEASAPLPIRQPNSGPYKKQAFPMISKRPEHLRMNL

[5] = system: pERK T202Y204 in HUVEC; test: Cell-based target inhibition assay, HUVEC, VEGF, pERK; parameters: species or system human; conditions: read-out: Cell-Based Target Inhibition Assays IC50, pERK T202Y204, activator VEGF
[6] = system: AML blasts; test: Antileukemia response assessment in patients; assay type: in vivo, human
How it was run: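 Response was judged by WHO criteria on bone marrow aspirates taken at baseline and after four weeks of daily oral dosing (two weeks after amendment). Peripheral blast counts were taken daily during the multidose visit. A sustained fall in peripheral blast counts lasting longer than four weeks also counted as a pharmacodynamic response.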

[7] = biological target: EPHA8 (Homo sapiens, UniProt P29322); test: Biochemical inhibition profile, EPHA8; conditions: read-out: Biochemical Inhibition Profile IC50, EPHA8
Chain of EPHA8 (P29322 28-1005): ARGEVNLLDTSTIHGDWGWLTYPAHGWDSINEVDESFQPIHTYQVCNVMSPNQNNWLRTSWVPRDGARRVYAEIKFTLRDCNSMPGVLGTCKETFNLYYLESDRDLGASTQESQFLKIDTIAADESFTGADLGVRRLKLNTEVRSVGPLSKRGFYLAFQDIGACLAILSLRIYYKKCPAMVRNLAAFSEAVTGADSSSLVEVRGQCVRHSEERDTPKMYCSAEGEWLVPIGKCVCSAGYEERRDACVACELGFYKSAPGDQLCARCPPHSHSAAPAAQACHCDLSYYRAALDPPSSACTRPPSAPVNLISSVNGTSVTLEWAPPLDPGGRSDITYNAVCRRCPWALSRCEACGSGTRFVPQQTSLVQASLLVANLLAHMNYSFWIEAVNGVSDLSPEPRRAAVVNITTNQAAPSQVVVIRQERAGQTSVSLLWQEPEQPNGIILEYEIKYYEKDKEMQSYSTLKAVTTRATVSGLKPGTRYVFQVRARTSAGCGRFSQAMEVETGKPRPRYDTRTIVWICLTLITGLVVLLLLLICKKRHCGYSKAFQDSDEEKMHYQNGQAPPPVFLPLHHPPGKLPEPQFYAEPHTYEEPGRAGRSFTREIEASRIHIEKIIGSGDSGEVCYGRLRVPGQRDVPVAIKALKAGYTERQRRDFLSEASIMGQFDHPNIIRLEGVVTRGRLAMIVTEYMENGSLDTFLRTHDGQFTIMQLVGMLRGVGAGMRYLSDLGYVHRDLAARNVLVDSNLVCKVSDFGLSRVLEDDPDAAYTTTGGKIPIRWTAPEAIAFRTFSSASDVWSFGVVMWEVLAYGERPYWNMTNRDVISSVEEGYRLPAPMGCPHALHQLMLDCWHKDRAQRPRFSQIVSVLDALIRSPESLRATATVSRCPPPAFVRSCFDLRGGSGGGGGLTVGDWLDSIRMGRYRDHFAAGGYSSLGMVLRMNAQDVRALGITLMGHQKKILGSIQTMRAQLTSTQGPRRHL

[8] = biological target: VEGF-R1 (Homo sapiens, UniProt P17948); test: Biochemical inhibition profile, VEGF-R1; conditions: read-out: Biochemical Inhibition Profile IC50, VEGF-R1
[9] = biological target: EPHA7 (Homo sapiens, UniProt Q15375); test: Biochemical inhibition profile, EPHA7; conditions: read-out: Biochemical Inhibition Profile IC50, EPHA7
[10] = biological target: RET (Homo sapiens, UniProt P07949); test: Biochemical inhibition profile, RET; conditions: read-out: Biochemical Inhibition Profile IC50, RET
Chain of RET (P07949 29-1114): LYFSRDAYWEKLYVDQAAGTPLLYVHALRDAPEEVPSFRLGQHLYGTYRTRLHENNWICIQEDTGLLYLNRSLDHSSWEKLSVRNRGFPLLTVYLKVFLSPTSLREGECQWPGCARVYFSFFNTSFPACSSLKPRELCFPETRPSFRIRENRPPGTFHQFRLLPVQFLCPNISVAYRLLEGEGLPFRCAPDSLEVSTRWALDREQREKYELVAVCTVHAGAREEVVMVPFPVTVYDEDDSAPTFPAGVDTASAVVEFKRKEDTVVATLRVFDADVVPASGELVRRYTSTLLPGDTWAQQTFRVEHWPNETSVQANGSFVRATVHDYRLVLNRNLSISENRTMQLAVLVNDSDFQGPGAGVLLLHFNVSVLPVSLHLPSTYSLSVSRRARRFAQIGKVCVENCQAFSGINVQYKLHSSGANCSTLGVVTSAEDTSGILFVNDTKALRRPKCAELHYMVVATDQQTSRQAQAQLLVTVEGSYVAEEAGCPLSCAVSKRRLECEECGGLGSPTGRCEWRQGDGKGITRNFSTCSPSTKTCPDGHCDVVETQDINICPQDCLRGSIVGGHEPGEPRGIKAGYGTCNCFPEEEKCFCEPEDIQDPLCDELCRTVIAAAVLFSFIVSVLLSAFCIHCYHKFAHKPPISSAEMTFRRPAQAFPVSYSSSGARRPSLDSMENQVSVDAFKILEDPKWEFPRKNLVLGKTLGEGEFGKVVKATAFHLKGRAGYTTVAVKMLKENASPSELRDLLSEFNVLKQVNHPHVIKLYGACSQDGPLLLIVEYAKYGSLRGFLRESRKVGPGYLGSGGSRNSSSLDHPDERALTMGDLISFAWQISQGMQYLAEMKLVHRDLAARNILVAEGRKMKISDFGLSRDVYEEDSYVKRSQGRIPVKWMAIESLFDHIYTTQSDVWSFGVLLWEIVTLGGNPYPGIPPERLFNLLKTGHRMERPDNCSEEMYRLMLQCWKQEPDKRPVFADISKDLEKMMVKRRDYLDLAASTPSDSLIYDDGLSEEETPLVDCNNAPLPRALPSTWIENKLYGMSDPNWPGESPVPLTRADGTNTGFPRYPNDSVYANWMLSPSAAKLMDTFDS

[11] = biological target: FLT3 (Homo sapiens, UniProt P36888); test: Biochemical inhibition profile, FLT3; conditions: read-out: Biochemical Inhibition Profile IC50, FLT3
Chain of FLT3 (P36888 27-993): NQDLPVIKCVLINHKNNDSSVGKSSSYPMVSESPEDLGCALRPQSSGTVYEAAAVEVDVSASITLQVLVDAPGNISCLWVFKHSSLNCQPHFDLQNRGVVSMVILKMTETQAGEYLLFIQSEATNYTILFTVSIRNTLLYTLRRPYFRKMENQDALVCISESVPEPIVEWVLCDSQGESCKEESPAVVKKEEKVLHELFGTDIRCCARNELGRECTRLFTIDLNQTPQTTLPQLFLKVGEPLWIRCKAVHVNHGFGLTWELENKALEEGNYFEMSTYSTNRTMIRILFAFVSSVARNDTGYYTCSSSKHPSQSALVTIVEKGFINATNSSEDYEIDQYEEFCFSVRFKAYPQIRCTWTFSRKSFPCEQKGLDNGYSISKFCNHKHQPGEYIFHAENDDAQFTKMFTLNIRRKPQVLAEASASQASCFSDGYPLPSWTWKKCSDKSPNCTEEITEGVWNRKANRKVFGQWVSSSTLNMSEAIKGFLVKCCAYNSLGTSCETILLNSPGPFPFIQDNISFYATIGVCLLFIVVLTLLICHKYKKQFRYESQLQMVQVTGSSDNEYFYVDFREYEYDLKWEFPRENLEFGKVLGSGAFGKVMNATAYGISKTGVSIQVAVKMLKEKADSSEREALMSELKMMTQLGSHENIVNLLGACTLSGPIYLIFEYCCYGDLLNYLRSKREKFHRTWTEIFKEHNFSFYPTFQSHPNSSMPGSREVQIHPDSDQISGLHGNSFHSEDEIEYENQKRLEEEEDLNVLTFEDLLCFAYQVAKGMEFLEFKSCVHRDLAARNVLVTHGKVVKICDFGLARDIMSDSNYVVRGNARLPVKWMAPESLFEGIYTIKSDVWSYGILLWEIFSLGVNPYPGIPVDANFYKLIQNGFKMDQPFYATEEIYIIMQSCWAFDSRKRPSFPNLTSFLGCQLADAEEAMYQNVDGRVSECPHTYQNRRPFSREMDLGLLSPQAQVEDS

[12] = biological target: EPHB2 (Homo sapiens, UniProt P29323); test: Biochemical inhibition profile, EPHB2; conditions: read-out: Biochemical Inhibition Profile IC50, EPHB2
[13] = biological target: EPHA2 (Homo sapiens, UniProt P29317); test: Biochemical inhibition profile, EPHA2; conditions: read-out: Biochemical Inhibition Profile IC50, EPHA2
[14] = Maximum CTC grade 1, n = 5 patients, regardless of causality
[15] = Maximum CTC grade 2, n = 5 patients, regardless of causality
[16] = Maximum CTC grade 3, n = 5 patients, regardless of causality
[17] = Maximum CTC grade 4, n = 5 patients, regardless of causality

Chain of EPHA3 (P29320 21-983): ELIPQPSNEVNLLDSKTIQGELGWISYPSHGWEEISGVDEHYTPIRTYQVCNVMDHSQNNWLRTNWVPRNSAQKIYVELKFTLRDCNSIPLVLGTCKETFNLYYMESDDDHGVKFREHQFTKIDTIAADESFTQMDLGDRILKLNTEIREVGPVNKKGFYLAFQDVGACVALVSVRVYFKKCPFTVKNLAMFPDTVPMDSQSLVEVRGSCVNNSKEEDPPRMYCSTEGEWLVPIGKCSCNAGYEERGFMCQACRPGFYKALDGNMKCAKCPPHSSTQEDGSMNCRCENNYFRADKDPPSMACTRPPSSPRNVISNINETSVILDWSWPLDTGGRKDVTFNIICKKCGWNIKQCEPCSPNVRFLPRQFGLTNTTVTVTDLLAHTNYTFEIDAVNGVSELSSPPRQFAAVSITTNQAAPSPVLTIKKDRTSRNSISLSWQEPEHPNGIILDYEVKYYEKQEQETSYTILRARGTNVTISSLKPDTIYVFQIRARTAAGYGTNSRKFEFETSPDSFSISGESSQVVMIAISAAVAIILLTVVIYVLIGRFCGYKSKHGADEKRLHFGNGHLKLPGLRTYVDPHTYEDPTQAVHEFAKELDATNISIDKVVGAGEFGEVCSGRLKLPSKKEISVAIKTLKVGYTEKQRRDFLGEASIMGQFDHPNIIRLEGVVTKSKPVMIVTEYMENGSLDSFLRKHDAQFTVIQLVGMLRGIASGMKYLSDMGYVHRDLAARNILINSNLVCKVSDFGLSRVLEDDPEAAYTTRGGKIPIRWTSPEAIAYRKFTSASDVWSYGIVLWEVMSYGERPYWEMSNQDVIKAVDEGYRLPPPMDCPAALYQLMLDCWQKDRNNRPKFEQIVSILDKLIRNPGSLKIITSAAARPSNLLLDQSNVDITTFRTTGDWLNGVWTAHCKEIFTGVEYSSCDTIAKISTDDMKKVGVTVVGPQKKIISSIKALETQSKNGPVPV

SMILES: Cc1cc(-c2ccn3c(-c4ccc(CC(=O)Nc5cccc(C(F)(F)F)c5)c(F)c4)cnc3c2)ccn1 [LY2457546]
- IC50 [1]: 99.8 nM
- Expression of pFLT3 and pcKIT [2]: reduced expression
- Chapped lips, number of patients [3, 14]: 1
- Constipation, number of patients [3, 14]: 1
- Cough, number of patients [3, 14]: 1
- Diarrhea, number of patients [3, 14]: 2
- Epistaxis, number of patients [3, 14]: 1
- Facial swelling, number of patients [3, 14]: 1
- Fatigue, number of patients [3, 14]: 1
- Headache, number of patients [3, 14]: 3
- Hemangioma of liver, number of patients [3, 14]: 1
- Hematoma, number of patients [3, 14]: 1
- Hematuria, number of patients [3, 14]: 1
- Hemorrhoids, number of patients [3, 14]: 1
- Hepatomegaly, number of patients [3, 14]: 1
- Hyperhidrosis, number of patients [3, 14]: 1
- Hypokalemia, number of patients [3, 14]: 3
- Inguinal hernia, number of patients [3, 14]: 1
- Musculoskeletal pain, number of patients [3, 14]: 1
- Nausea, number of patients [3, 14]: 1
- Nephrolithiasis, number of patients [3, 14]: 1
- Oropharyngeal pain, number of patients [3, 14]: 1
- Osteoporosis, number of patients [3, 14]: 1
- Peripheral edema, number of patients [3, 14]: 1
- Petechiae, number of patients [3, 14]: 3
- Splenomegaly, number of patients [3, 14]: 1
- Ulcerative colitis, number of patients [3, 14]: 1
- Vertigo, number of patients [3, 14]: 1
- Anxiety, number of patients [3, 15]: 2
- Asthma, number of patients [3, 15]: 1
- Back pain, number of patients [3, 15]: 1
- Bladder spasm, number of patients [3, 15]: 1
- Constipation, number of patients [3, 15]: 1
- Epistaxis, number of patients [3, 15]: 2
- Gingival hyperplasia, number of patients [3, 15]: 1
- Hemorrhoids, number of patients [3, 15]: 1
- Hypertension, number of patients [3, 15]: 2
- Insomnia, number of patients [3, 15]: 1
- Keratoconjunctivitis sicca, number of patients [3, 15]: 1
- Stomatitis, number of patients [3, 15]: 1
- Urticaria, number of patients [3, 15]: 1
- Anal abscess, number of patients [3, 16]: 1
- Asthenia (muscle weakness), number of patients [3, 16]: 1
- Breast cellulitis, number of patients [3, 16]: 1
- Catheter-related infection, number of patients [3, 16]: 1
- Febrile neutropenia, number of patients [3, 16]: 2
- Fungal sepsis, number of patients [3, 16]: 1
- Hypotension, number of patients [3, 16]: 1
- Neutropenic sepsis, number of patients [3, 16]: 1
- Hemorrhage, number of patients [3, 17]: 1
- Hypophosphatemia, number of patients [3, 17]: 1
- Adverse events that were Grade 1 or 2 ([3]; five patients, 50 mg/day orally): 81%
- Dose-limiting toxicity ([3]; one patient (C) of five, 50 mg/day orally): generalized muscle weakness (Grade 3)
- p70S6K percent inhibition at 20 μM [4]: 75.9%
- IC50 [5]: 2.05 nM
- Antileukemia response ([6]; five treated patients, 50 mg/day): No medically relevant responses
- Leukocyte and blast cell counts ([6]; one of the five patients (B), through day 10): significant but transient decrease
- IC50 [7]: 33.5 nM
- IC50 [8]: 30.6 nM
- IC50 [9]: 221 nM
- IC50 [10]: 4.19 nM
- IC50 [11]: 5.1 nM
- IC50 [12]: 45.7 nM
- IC50 [13]: 37.4 nM
